Data set [1] addresses T1, 5-hydroxytryptamine receptor 1A (Homo sapiens) (UniProt P08908).
T1 sequence (whole entry): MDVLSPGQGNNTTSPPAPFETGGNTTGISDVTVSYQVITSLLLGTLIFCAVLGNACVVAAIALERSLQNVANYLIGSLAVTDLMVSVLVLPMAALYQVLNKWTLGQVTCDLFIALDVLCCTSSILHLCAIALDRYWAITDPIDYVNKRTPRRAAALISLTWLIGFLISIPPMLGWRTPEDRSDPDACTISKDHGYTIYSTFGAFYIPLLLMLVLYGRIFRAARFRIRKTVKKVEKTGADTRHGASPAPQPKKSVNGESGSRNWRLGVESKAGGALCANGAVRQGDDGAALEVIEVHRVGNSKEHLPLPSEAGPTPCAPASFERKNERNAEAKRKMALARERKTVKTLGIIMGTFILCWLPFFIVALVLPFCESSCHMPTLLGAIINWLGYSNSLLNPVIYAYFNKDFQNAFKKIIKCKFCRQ
The data set can be described thus: Inhibition of 5HT1A at 10 uM.

A short description of data set [2]: Metabolic stability in rat liver microsomes after 10 mins. In kind it is ADME, Microsome. The note with it: read-out: Stability. In general terms: Liver microsomes are vesicles of endoplasmic reticulum, rich in cytochrome P450 enzymes.
Data set [3] in a line: Metabolic stability in human liver microsomes after 10 mins. The data set is classed as ADME, Microsome. The settings on record: read-out: Stability.
A short description of data set [4]: Permeability from basolateral to apical side of human Caco-2 cells. In kind it is ADME, cell-based. Summed up:
(§1)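 Caco-2 monolayers cultured 21 days on Transwells. Compound at 10 μM in HBSS with 25 mM HEPES pH 7.4, added to the apical or basolateral side. Lucifer Yellow in donor buffer checked monolayer integrity. After 1 h at 37 °C, both chambers were sampled into acetonitrile with internal standard and measured by LC-MS/MS to calculate Papp.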
A general note: Passage across Caco-2 layers is used to estimate intestinal permeability.

A short description of data set [5]: AUClast in Sprague-Dawley rat at 10 mg/kg, po. The settings on record: plasma. In kind it is ADME, organism-based. Also on record: time 0 - last, dose 10 mg/kg, route oral. Summed up: (§2)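 Male SPF Sprague-Dawley rats (~250 g), n=4. HCl salt dissolved in 20% HPBCD, adjusted to pH 4.5 with NaOH. 10 mg/kg by gastric intubation. Blood sampled at 0.5, 1, 2, 4, 8 and 24 h. Parameters derived from each animal's plasma concentration-time profile by limited PK analysis.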

Another data set has as its target Cytochrome P450 2C9 (Homo sapiens, UniProt P11712). The data set can be described thus: Inhibition of human recombinant CYP2C9. In kind it is ADME.
Data set [6] is described as follows: Clearance in Sprague-Dawley rat at 2 mg/kg, iv and 10 mg/kg, po. In kind it is ADME, organism-based. The settings on record: in vivo. Put shortly:
(§3)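 Male SPF Sprague-Dawley rats (~250 g), n=4, vehicle 20% HPBCD at pH 4.5. Dosing was 2.0 mg/kg iv into the jugular vein, with blood taken at 7 and 20 min and 1, 2, 4, 8 and 24 h. Oral arm was 10 mg/kg by gastric intubation. Parameters came from each animal's plasma profile.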

Another data set concerns the target Cytochrome P450 2D6 (Homo sapiens, UniProt P10635). The data set can be described thus: Inhibition of human recombinant CYP2D6. The data set is classed as ADME.
The next data set deals with Cytochrome P450 3A4 (Homo sapiens, UniProt P08684). The data set can be described thus: Inhibition of human recombinant CYP3A4. The data set is classed as ADME.
Data set [7] in a line: Aqueous solubility of the compound in phosphate buffered saline at pH 7.4. In kind it is physicochemical.
Data set [8] is described as follows: Aqueous solubility of the compound in […]. In kind it is physicochemical.
Data set [9] in a line: Oral bioavailability in Sprague-Dawley rat at 10 mg/kg. The data set is classed as ADME, organism-based. The settings on record: in vivo. Summed up: as §2
The nature of data set [10]: Aqueous solubility of the compound in water. The data set is classed as physicochemical.
The nature of data set [11]: Volume of distribution in Sprague-Dawley rat at 2 mg/kg, iv and 10 mg/kg, po. The data set is classed as ADME, organism-based. The note with it: in vivo. Put shortly: as §3
For data set [12], the target named is 5-hydroxytryptamine receptor 2B (Homo sapiens) (UniProt P41595). The data set can be described thus: Inhibition of 5HT2B at 10 uM.
A short description of data set [13]: Aqueous solubility of the compound in phosphate buffered saline at pH 2. The data set is classed as physicochemical.
Data set [14] is described as follows: Inhibition of PKA at 10 uM. Put shortly:
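Commercial panel of 200 protein kinases, with compound at 10 μM and ATP at 10 μM. Percent inhibition is from a single concentration.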

Another data set has as its target T2, Cytochrome P450 1A2 (Homo sapiens, UniProt P05177).
T2 sequence (P05177 whole entry): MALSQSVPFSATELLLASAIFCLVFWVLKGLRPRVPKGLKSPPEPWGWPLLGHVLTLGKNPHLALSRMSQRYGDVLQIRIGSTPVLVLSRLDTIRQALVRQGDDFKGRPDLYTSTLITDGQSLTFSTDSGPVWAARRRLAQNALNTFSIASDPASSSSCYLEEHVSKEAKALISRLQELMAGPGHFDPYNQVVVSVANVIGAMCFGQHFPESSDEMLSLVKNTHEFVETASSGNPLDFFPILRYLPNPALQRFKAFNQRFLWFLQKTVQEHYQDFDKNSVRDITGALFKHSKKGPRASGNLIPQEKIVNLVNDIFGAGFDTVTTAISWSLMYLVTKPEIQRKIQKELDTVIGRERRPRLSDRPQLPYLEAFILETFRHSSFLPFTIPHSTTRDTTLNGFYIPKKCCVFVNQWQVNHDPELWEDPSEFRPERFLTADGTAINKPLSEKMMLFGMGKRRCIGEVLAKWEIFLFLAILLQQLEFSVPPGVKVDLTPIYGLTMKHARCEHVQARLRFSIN
Put plainly: Inhibition of human recombinant CYP1A2. In kind it is ADME.

Data set [15] in a line: Cmax in Sprague-Dawley rat at 10 mg/kg, po. The data set is classed as ADME, organism-based. More on the design: dose 10 mg/kg, route oral. The note with it: in vivo. Summed up: as §2
Data set [16] deals with 5-hydroxytryptamine receptor 7 (Homo sapiens) (UniProt P34969). Put plainly: Inhibition of 5HT7 at 10 uM.
A short description of data set [17]: Permeability from apical to basolateral side of human Caco-2 cells. The data set is classed as ADME, cell-based. Summed up: as §1
In the next data set the target is Cytochrome P450 2C19 (Homo sapiens, UniProt P33261). The data set can be described thus: Inhibition of human recombinant CYP2C19. The data set is classed as ADME.

Converted amounts (≈) assume the structure as drawn.

Sequence of Cytochrome P450 2D6 (P10635 whole entry): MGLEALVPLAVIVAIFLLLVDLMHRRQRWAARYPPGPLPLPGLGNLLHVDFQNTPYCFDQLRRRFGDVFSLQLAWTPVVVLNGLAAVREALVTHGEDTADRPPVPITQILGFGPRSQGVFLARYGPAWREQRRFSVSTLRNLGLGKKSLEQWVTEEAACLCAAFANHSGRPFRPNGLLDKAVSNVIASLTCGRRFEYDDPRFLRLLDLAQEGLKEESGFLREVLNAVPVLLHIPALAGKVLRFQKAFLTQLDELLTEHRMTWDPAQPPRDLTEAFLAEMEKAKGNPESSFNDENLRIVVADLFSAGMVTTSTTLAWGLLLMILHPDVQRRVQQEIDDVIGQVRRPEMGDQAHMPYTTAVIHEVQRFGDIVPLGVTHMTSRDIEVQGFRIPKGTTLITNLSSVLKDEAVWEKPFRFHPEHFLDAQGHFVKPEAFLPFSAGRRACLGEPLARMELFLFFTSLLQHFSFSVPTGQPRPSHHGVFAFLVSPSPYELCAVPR
Sequence of Cytochrome P450 2C19 (P33261 whole entry): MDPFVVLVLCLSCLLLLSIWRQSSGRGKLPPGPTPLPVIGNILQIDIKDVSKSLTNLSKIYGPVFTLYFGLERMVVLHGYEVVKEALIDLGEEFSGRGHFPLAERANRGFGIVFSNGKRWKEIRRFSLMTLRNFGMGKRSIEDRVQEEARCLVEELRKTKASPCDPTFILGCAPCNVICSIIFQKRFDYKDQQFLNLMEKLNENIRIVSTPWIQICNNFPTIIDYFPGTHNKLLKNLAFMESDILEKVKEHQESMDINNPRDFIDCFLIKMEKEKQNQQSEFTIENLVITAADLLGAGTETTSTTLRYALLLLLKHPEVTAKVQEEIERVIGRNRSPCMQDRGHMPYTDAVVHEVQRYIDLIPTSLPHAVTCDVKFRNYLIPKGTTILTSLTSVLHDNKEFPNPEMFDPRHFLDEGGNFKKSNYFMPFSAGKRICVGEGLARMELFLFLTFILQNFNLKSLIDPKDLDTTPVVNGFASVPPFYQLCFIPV
Sequence of Cytochrome P450 2C9 (P11712 whole entry): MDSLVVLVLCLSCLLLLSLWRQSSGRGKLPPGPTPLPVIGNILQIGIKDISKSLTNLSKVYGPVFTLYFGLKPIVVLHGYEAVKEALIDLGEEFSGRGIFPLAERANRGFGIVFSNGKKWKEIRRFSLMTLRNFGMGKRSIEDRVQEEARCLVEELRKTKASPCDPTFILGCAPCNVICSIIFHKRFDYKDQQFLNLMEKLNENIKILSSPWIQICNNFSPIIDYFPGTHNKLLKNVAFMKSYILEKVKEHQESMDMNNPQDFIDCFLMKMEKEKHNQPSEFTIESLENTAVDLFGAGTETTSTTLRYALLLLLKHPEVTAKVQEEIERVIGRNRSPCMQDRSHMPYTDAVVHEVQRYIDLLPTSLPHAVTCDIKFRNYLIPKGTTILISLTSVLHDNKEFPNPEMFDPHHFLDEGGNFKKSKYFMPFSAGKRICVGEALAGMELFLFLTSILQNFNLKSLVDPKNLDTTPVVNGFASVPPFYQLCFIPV
Sequence of 5-hydroxytryptamine receptor 7 (Homo sapiens) (P34969 whole entry): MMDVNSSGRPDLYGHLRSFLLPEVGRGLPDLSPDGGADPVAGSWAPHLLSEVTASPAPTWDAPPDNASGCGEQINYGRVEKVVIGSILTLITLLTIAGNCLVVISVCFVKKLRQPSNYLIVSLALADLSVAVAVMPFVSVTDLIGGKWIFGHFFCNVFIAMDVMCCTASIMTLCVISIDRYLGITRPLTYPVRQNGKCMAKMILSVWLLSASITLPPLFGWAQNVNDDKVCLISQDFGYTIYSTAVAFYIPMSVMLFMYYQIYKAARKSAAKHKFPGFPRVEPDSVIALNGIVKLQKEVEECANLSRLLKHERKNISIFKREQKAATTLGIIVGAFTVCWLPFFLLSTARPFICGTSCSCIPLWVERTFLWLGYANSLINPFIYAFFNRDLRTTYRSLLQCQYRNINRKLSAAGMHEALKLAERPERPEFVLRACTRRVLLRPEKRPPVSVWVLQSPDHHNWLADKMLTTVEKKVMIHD
Sequence of 5-hydroxytryptamine receptor 2B (Homo sapiens) (P41595 whole entry): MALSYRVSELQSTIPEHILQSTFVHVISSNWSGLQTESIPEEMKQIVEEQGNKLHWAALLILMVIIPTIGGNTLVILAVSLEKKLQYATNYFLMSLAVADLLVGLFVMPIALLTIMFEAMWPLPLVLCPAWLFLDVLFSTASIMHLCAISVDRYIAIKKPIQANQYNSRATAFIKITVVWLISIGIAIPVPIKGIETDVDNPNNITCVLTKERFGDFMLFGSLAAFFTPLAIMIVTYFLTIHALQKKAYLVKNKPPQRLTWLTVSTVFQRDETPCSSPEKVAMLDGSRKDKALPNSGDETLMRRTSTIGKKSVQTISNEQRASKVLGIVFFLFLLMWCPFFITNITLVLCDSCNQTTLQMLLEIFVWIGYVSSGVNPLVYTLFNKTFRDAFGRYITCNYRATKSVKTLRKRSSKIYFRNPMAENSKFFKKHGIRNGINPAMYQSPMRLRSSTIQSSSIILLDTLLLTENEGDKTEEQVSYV
Sequence of Cytochrome P450 3A4 (P08684 whole entry): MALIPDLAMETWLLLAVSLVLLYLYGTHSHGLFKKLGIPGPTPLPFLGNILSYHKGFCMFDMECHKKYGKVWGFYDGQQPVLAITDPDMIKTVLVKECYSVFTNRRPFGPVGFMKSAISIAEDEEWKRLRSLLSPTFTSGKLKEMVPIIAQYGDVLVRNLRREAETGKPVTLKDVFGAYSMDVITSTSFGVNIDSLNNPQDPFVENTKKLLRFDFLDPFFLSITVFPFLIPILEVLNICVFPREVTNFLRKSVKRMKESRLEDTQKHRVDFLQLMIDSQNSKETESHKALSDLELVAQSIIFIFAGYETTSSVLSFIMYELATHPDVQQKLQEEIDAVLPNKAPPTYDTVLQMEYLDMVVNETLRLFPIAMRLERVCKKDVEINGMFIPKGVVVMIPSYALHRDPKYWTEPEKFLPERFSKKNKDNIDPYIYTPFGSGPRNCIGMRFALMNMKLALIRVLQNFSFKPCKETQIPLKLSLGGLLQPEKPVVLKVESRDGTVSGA

Turning to `CSc1nn(-c2ccccc2)c2cc(NC(=O)C3CCNCC3)ccc12`, the inhibition in data set [1] was 83%; in data set [12], 91%; in data set [14], 99%; in [16], 95%. Further, the figures for the remaining at 10 min in [2] and in data set [3] were 95% and 96%, respectively. In data set [4], this compound had a Papp B→A of 9.47 ×10⁻⁶ cm/s. Also, the AUC(0-t) in data set [5] worked out at 9030 ng·h/mL. Further, the IC50 on Cytochrome P450 2C9, on Cytochrome P450 2D6, on Cytochrome P450 3A4, at Cytochrome P450 1A2 and on Cytochrome P450 2C19 was > 10 µM each time. The compound further yielded a clearance in data set [6] of 11.6 mL/min/kg. For the same compound, the solubility in data set [7] was found to be 45.2 µM (≈ 16.6 µg/mL); in [8], 40 µM (≈ 14.7 µg/mL); in data set [10], 40.7 µM (≈ 14.9 µg/mL); in data set [13], 35.3 µM (≈ 12.9 µg/mL). Also, the bioavailability in [9] stood at 75.4%. The same compound yielded a Vd in data set [11] of 8.53 L/kg. For the same compound, the peak concentration (Cmax) in data set [15] was determined as 529 ng/mL. Moreover, the Papp A→B in [17] was determined as 1.65 ×10⁻⁶ cm/s.

For orientation: inhibition means how much of the control response was suppressed. As usually defined, the Papp B→A is the apparent permeability from the basolateral to the apical side of a cell layer. As a reminder, the AUC(0-t) is exposure summed from dosing to a finite time, without extrapolation to infinity. A higher AUC(0-t) goes with more exposure. The IC50 is the point on the concentration scale where inhibition reaches its midpoint. The solubility is the dissolved amount per volume that the medium holds. Read a high solubility as a readily soluble substance. Broadly, the bioavailability is dose-corrected exposure relative to a reference, in per cent. A low value points to poor availability. As a reminder, the Cmax is the peak of the concentration-time curve. What is called Papp A→B is the apparent permeability from the apical to the basolateral side of a cell layer.

Values taken from ChEMBL document CHEMBL1269008, “Electron density guided fragment-based lead discovery of ketohexokinase inhibitors” (J Med Chem, 2010).
